Screening data from PubChem BioAssay.
m-calpain inh: inhibitors of pig calpain II; inhibition, % at 16 µM; purified calpain II, fluorogenic peptide substrate, 30 min; 220,000 tested, 0.37% active;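 active = inhibition above about 50%, limit read from the data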
KLK5 inh: inhibitors of human kallikrein 5; 210,000 tested, 0.59% active; Q9Y337; recombinant hK5, fluorogenic AMC substrate cleavage; inhibition, % at 5 µM;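 active = inhibition of 40% or more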;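 also: 0% = enzyme controls without compound and 100% = no-enzyme blanks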
Target sequence (Q9Y337 67-293 limits assumed): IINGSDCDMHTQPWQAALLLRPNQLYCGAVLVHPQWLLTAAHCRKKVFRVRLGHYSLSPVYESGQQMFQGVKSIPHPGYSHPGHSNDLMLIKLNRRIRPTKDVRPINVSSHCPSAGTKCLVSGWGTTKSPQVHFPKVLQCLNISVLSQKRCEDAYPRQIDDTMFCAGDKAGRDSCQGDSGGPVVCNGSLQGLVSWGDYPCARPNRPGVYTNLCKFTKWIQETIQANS
FXIa inh 1536: inhibitors of human coagulation factor XIa; inhibition, % at 5 µM; 220,000 tested, 0.14% active; purified FXIa, Boc-Glu-Ala-Arg-AMC fluorogenic substrate;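 active = inhibition of at least 40%; inactive = inhibition below 40%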;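 also: fluorescence of freed AMC excited at 355 nm; 0% = enzyme without compound and 100% = no enzyme blank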
FXIIa inh 1536: blocks human coagulation factor XIIa protease activity; purified FXIIa, Boc-QGR-AMC fluorogenic substrate, 2 h; inhibition, % at 5 µM; 220,000 tested, 0.3% active; in the data active = inhibition above about 40%;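 also: 0% = enzyme with no compound and 100% = blank without enzyme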
Thrombin inh: thrombin (human) inhibition. 220,000 tested, 0.26% active. alpha-thrombin, Boc-VPR-AMC fluorogenic substrate cleavage. P00734. inhibition, % at 5 µM;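 active = inhibition at or above 40%; inactive = inhibition below 40%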;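 also: 0% = enzyme with no compound and 100% = wells without enzyme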
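System – human alpha-thrombin protein · Reagent – Boc-VPR-AMC substrate, 15 µM final · Compound – 5 µM single dose in 0.2% DMSO · Schedule – reaction at room temperature · Technique – AMC fluorescence at 355 nm excitation and 460 nm emission · Read-out basis – % inhibition relative to enzyme controls and enzyme-free blanks · Control set – no-compound enzyme wells and no-enzyme blanks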
Active calls of the source: *; i = inactive; nt = no result shown. Compounds with a hit are over-represented: about 1.4% of the library has one in this group of screens.

SMILES	m-calpain inh	KLK5 inh	FXIa inh 1536	FXIIa inh 1536	Thrombin inh
CCOC(=O)c1c(N)sn(-c2ccccc2)c1=S	-5	1	-5	5	-5
Cc1cc(C(=O)COC(=O)c2ccc[nH]c2=O)c(C)n1CCc1ccc(F)cc1	22	44*	24	29	nt
O=C(CC(=O)N/N=C/c1ccc(O)cc1)N/N=C/c1ccc(O)cc1	-1	7	4	9	4
CC(C)Cn1c(N)c(C(=O)COC(=O)CC23CC4CC(CC(C4)C2)C3)c(=O)n(C)c1=O	71*	7	-16	1	-2
CCn1nc(C(=O)OCC(=O)c2c[nH]c3ccccc23)c2ccccc2c1=O	56*	-7	2	11	2
COc1ccc(Nc2nc(NC(C)(C)C)nc(N3CCCC3)n2)c(OC)c1	-9	-23	-16	3	-1
COc1ccc(CN(C(=O)c2ccc3c(c2)OCCO3)C(C(=O)NC2CCCCC2)c2ccc3ncccc3c2)cc1 (configuration not stated)	-90	150*	-6	0	4
COc1ccc(-c2cc(C(F)F)n3ncc(C(=O)n4ccnc4C)c3n2)cc1	-451	-17	-4	-3	88*
Cn1ncc(Cl)c(Oc2ccc(Cl)cc2)c1=O	-2	-5	10	16	1
CC(=O)Nc1ccc(NC(=S)NC(=O)/C=C/c2ccc(Cl)cc2)cc1	3	-18	-9	-7	-6
COC(=O)c1cc2occc2n1CC(=O)Nc1ccc(OC)c(OC)c1	4	-18	3	12	-4
COc1ccc(-c2cc(-c3nnc(COC(=O)CC4CC5CCC4C5)o3)c3ccccc3n2)cc1OC (configuration not stated)	-105	24	17	42*	25
CCOC(=O)c1sc(NC(=O)C2CC2)cc1C	-22	-13	3	9	-6
Cc1cc(C(=O)Cn2nc(C(=O)O)c3ccccc3c2=O)c(C)n1-c1cccc(C(F)(F)F)c1	14	24	72*	24	17
O=[N+]([O-])c1ccc(NCc2ccccc2)nc1	52*	8	11	23	21
CCOC(=O)c1nnn(CC(=O)Nc2cccc(OC)c2)c1C(=O)OCC	-14	-12	4	10	3
O=C(N/N=C/c1cccc(F)c1)c1c(O)c2ccccc2[nH]c1=O	-25	17	-14	-4	45*
Cc1ccc(NC(=S)NC(C)CCc2ccccc2)cc1C (configuration not stated)	64*	-6	8	14	-1
CCc1nnc(NS(=O)(=O)c2ccc(NC(=S)NC(=O)c3ccc(Br)cc3)cc2)s1	70*	-33	10	11	-5
O=C(C1CCCC1)N(c1ccccc1)C1C=CS(=O)(=O)C1 (configuration not stated)	-1	-5	1	13	-2
CCCC(C)NC1=NCCCCC1 (configuration not stated)	17	56*	10	15	16
Cc1ccccc1C(=O)NC1CC(C)(C)NC(C)(C)C1	10	58*	3	17	33
Cc1nc(-c2ccc(S(=O)(=O)Nc3ccc(Br)cc3Cl)s2)cs1	63*	0	0	5	-7
Cc1c(C(=O)OCC(=O)Nc2cccc(S(N)(=O)=O)c2)oc2c1ccc1ccccc12	-164	nt	0	6	-1
COCCCNC1=C(Cl)C(=O)c2ccccc2C1=O	1	-3	-4	-1	-6
SMILES	m-calpain inh	KLK5 inh	FXIa inh 1536	FXIIa inh 1536	Thrombin inh
COc1ccc(S(=O)(=O)Nc2cc(C(=O)NC3CCCCCC3)ccc2N2CCOCC2)cc1	-47	0	0	11	-4
COc1ccc(C(=O)Nc2ccccc2C(=O)NCc2ccco2)cc1OC	-1	42*	4	7	22
COCCNC(=O)CN(c1ccccc1OC)S(C)(=O)=O	-21	-3	1	11	2
c1ccc2c(c1)OCc1cn[nH]c1-2	-13	0	-3	7	-6
CC(C)C(=O)n1nc(-c2cccnc2)nc1NCc1cccs1	9	-6	13	-3	100*
Cn1c(CSCCOc2ccccc2)n[nH]c1=S	18	53*	-9	0	-5
O=C1CC(c2ccc(F)cc2)C(n2cncn2)C(O)=C1C1NCCc2ccccc21 (configuration not stated)	10	14	-2	6	-2
CC1(C)CC(=O)c2cnc(NC(=O)Cc3ccc(Cl)cc3)nc2C1	36	86*	1	2	36
N#CC1=C(N)NC(SCc2ccc(Br)cc2)=C(C#N)C12CCCCC2	24	-9	11	16	3
Cc1cc(-c2nc3ncccc3o2)ccc1NC(=S)NC(=O)C(C)C	6	20	37	nt	40*
Clc1cccc(Oc2cnc3ccccc3n2)c1	-17	-5	-6	13	-4
O=C1NC(=Nc2cccc(O)c2)S/C1=C\c1cccnc1	16	66*	29	19	23
CCOC(=O)C1(CC2CC2)CCN(Cc2cc(Cl)c(O)c(OC)c2)CC1	23	2	-3	4	-9
Cc1ccc(NC2OC(CO)C(O)C2O)cc1[N+](=O)[O-] (configuration not stated)	85*	-4	11	19	1
CN(C)CCCNc1ncnc2c1cnn2-c1ccccc1	4	-12	-2	7	-8
CC(C)CNC(=O)c1ccc(C2SCC(=O)N2Cc2ccccc2)cc1 (configuration not stated)	-29	-5	-5	1	0
COCCn1c(CN2CCN(C)CC2)nc2c1c(=O)n(C)c(=O)n2C	85*	11	-2	7	2
CCOC(=O)c1c(O)c2cc(Cl)ccc2n(CC)c1=O	13	27	32	50*	34
c1ccc(C[n+]2c(-c3ccccc3)csc2Nc2ccccc2)cc1	4	-6	6	6	-2
O=C(NC(Cc1c[nH]c2ccccc12)c1nnc2n1CCCCC2)c1ccc(Cl)cc1 (configuration not stated)	15	48*	-1	23	14
Cc1cccc(CSC2=NCCN2C(=O)c2ccco2)c1	14	-21	6	19	-8
Cc1ccccc1NC(=O)CSc1nc2ccccc2o1	14	51*	15	5	15
Cc1nc(SCC(=O)NC(C)c2ccccc2)c2oc3ccccc3c2n1 (configuration not stated)	57*	-16	-5	9	-6
CCOc1cc(/C=N/NC(=O)c2ccncc2)ccc1OS(C)(=O)=O	106*	-15	7	13	-6
O=C(NNC(=O)c1ccc2ncccc2c1)c1ccc(Cl)cc1	8	22	13	17	7
NC(=O)COc1c(-c2ccccc2)oc2ccccc2c1=O	5	46*	8	16	3
COc1cccc(C2=CC(c3cccs3)n3nnnc3N2)c1 (configuration not stated)	68*	-4	9	10	3
CCOC(=O)N1CCN(C(=O)c2ccc3c(=O)n(Cc4ccccc4)c(=S)[nH]c3c2)CC1	-75	2	-3	1	-6
